Experiment [1] deals with HeLa. The experiment can be described thus: Antiproliferative activity against human HeLa cells after 48 hrs by sulforhodamine B assay. Type of experiment: functional, cell-based. The method, boiled down: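 HeLa cells (STR-validated) grown in BME with 10% FBS and gentamycin, seeded 2500/well, left to adhere overnight, then exposed to compounds for 48 h. Cell density read by sulforhodamine B staining. IC50 is the concentration giving 50% inhibition of cell density versus vehicle, fitted by nonlinear regression. Mean of 3 or 4 experiments, each in triplicate, ±SD.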
On the technique in general: The SRB assay estimates cell density from bound dye.

In experiment [2] the test system is HeLa. In words: Induction of microtubule stabilization in human HeLa cells assessed as bundling of interphase microtubule at 5 times IC50 after 18 hrs by indirect immunofluorescence assay. Type of experiment: cell-based. The essentials: (§1)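 HeLa cells treated for 18 h at 5-fold each compound's own antiproliferative IC50, with EtOH as vehicle control. Mitotic and interphase microtubules stained by indirect immunofluorescence with a β-tubulin antibody and viewed by fluorescence microscopy.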

The subject of experiment [3] is HeLa. In words: Induction of microtubule stabilization in human HeLa cells assessed as formation of multiple aberrant mitotic spindle at 5 times IC50 after 18 hrs by indirect immunofluorescence assay. Type of experiment: cell-based. The method, boiled down:
as §1

Active and inactive are the calls of the source. The rule behind the calls is not given here.

As usually defined, the IC50 is the concentration that inhibits the measured activity by half. A low value points to inhibition by little substance. Take `CC(=O)O[C@H]1[C@H]2[C@H]([C@@H]3[C@@H](OC(=O)C4CC4)[C@@H]4[C@H]([C@H](C)C=C5OC(=O)[C@@](C)(O)[C@@]54C)[C@@]3(C)[C@H]1OC(C)=O)[C@@H](O)C(=O)[C@H]1C[C@@H]3O[C@@H]3[C@H](OC(C)=O)[C@]21C`: the concentration for half-maximal inhibition (IC50) in experiment [1] was > 20000 nM.
Take `CC(=O)O[C@H]1[C@H]2[C@H]([C@@H]3[C@@H](O)[C@@H]4[C@H]([C@H](C)[C@H]5O[C@]56OC(=O)[C@@](C)(OC(=O)c5ccc7c(c5)C(=O)c5ccccc5C7=O)[C@]46C)[C@@]3(C)[C@H]1OC(C)=O)[C@@H](OC(=O)c1ccc3c(c1)C(=O)c1ccccc1C3=O)C(=O)[C@H]1C[C@@H]3O[C@@H]3[C@H](OC(C)=O)[C@]21C`: the IC50 in experiment [1] turned out to be 3000 nM.
Still for that read-out and setting: then `CC(=O)O[C@H]1[C@H]2[C@H]([C@@H]3[C@@H](O)[C@@H]4[C@H]([C@H](C)C=C5OC(=O)[C@@](C)(O)[C@@]54C)[C@@]3(C)[C@H]1OC(C)=O)[C@@H](OC(=O)c1ccc3c(c1)C(=O)c1ccccc1C3=O)C(=O)[C@H]1C[C@@H]3O[C@@H]3[C@H](OC(C)=O)[C@]21C`, with 3400 nM.
`CC(=O)O[C@H]1[C@H]2[C@H]([C@@H]3[C@@H](OC(=O)c4ccc5c(c4)C(=O)c4ccccc4C5=O)[C@@H]4[C@H]([C@H](C)[C@H]5O[C@]56OC(=O)[C@@](C)(O)[C@]46C)[C@@]3(C)[C@H]1OC(C)=O)[C@@H](O)C(=O)[C@H]1C[C@@H]3O[C@@H]3[C@H](OC(C)=O)[C@]21C`: the IC50 in experiment [1] was 38 nM.
`CC(=O)O[C@H]1[C@H]2[C@H]([C@@H]3[C@@H](O)[C@@H]4[C@H]([C@H](C)[C@H]5O[C@]56OC(=O)[C@@](C)(O)[C@]46C)[C@@]3(C)[C@H]1OC(C)=O)[C@@H](OC(=O)C(C)C)C(=O)[C@H]1C[C@@H]3O[C@@H]3[C@H](OC(C)=O)[C@]21C`: the outcome in experiment [2] and in experiment [3] was Active. Besides, the IC50 in experiment [1] amounted to 19 nM.
`CC(=O)O[C@H]1[C@H]2[C@H]([C@@H]3[C@@H](OC=O)[C@@H]4[C@H]([C@H](C)C=C5OC(=O)[C@@](C)(O)[C@@]54C)[C@@]3(C)[C@H]1OC(C)=O)[C@@H](O)C(=O)[C@H]1C[C@@H]3O[C@@H]3[C@H](OC(C)=O)[C@]21C`: the IC50 in experiment [1] was > 20000 nM.
In the case of `CC(=O)O[C@H]1[C@H]2[C@H]([C@@H]3[C@@H](O)[C@@H]4[C@H]([C@H](C)C=C5OC(=O)[C@@](C)(OC(=O)CC(C)C)[C@@]54C)[C@@]3(C)[C@H]1OC(C)=O)[C@@H](OC(=O)CC(C)C)C(=O)[C@H]1C[C@@H]3O[C@@H]3[C@H](OC(C)=O)[C@]21C`, in experiment [1], the IC50 was > 20000 nM.
The compound `CC(=O)O[C@H]1[C@H]2[C@H]([C@@H]3[C@@H](OC=O)[C@@H]4[C@H]([C@H](C)[C@H]5O[C@]56OC(=O)[C@@](C)(O)[C@]46C)[C@@]3(C)[C@H]1OC(C)=O)[C@@H](O)C(=O)[C@H]1C[C@@H]3O[C@@H]3[C@H](OC(C)=O)[C@]21C` registered a 50% inhibitory concentration (IC50) in experiment [1] of 8.4 nM. In addition, the result in experiment [3] was Active.
In the case of `CC(=O)O[C@@H]1[C@H]2[C@H]3[C@H]([C@H](OC(C)=O)[C@H](OC(C)=O)[C@]2(C)[C@@H]2[C@@H]1[C@]1(C)C(=C[C@H]2C)OC(=O)[C@@]1(C)O)[C@]1(C)[C@H](C[C@@H]2O[C@@H]2[C@@H]1OC(C)=O)C(=O)[C@@H]3O` [TACCALONOLIDE A], the midpoint of inhibition in experiment [1], the IC50, lay at 5400 nM.
Regarding `CC(=O)O[C@H]1[C@H]2[C@H]([C@@H]3[C@@H](O)[C@@H]4[C@H]([C@H](C)C=C5OC(=O)[C@@](C)(O)[C@@]54C)[C@@]3(C)[C@H]1OC(C)=O)[C@@H](OC(=O)CC(C)C)C(=O)[C@H]1C[C@@H]3O[C@@H]3[C@H](OC(C)=O)[C@]21C`, in experiment [1], the IC50 is > 20000 nM.
`CC(=O)O[C@H]1[C@H]2[C@H]([C@@H]3[C@@H](O)[C@@H]4[C@H]([C@H](C)[C@H]5O[C@]56OC(=O)[C@@](C)(O)[C@]46C)[C@@]3(C)[C@H]1OC(C)=O)[C@@H](OC(=O)c1ccc3c(c1)C(=O)c1ccccc1C3=O)C(=O)[C@H]1C[C@@H]3O[C@@H]3[C@H](OC(C)=O)[C@]21C` yielded an IC50 in experiment [1] of 22 nM.
`CC(=O)O[C@H]1[C@H]2[C@H]([C@@H]3[C@@H](O)[C@@H]4[C@H]([C@H](C)C=C5OC(=O)[C@@](C)(OC(=O)c6ccc7c(c6)C(=O)c6ccccc6C7=O)[C@@]54C)[C@@]3(C)[C@H]1OC(C)=O)[C@@H](OC(=O)c1ccc3c(c1)C(=O)c1ccccc1C3=O)C(=O)[C@H]1C[C@@H]3O[C@@H]3[C@H](OC(C)=O)[C@]21C`: the half-maximal inhibitory concentration (IC50) in experiment [1] was > 20000 nM.
As to `CC(=O)O[C@H]1[C@H]2[C@H]([C@@H]3[C@@H](O)[C@@H]4[C@H]([C@H](C)C=C5OC(=O)[C@@](C)(O)[C@@]54C)[C@@]3(C)[C@H]1OC(C)=O)[C@@H](OC(=O)C(C)C)C(=O)[C@H]1C[C@@H]3O[C@@H]3[C@H](OC(C)=O)[C@]21C`, the half-inhibitory concentration (IC50) in experiment [1] was 4700 nM.
For `CC(=O)O[C@H]1[C@H]2[C@H]([C@@H]3[C@@H](O)[C@@H]4[C@H]([C@H](C)[C@H]5O[C@]56OC(=O)[C@@](C)(OC(=O)C5CC5)[C@]46C)[C@@]3(C)[C@H]1OC(C)=O)[C@@H](OC(=O)C1CC1)C(=O)[C@H]1C[C@@H]3O[C@@H]3[C@H](OC(C)=O)[C@]21C`, the outcome in experiment [2] and in experiment [3] was Active. Further, the IC50 in experiment [1] was 130 nM.
With `CC(=O)O[C@H]1[C@H]2[C@H]([C@@H]3[C@@H](OC(=O)CC(C)C)[C@@H]4[C@H]([C@H](C)C=C5OC(=O)[C@@](C)(O)[C@@]54C)[C@@]3(C)[C@H]1OC(C)=O)[C@@H](O)C(=O)[C@H]1C[C@@H]3O[C@@H]3[C@H](OC(C)=O)[C@]21C`, the IC50 in experiment [1] turned out to be 1500 nM.
`CC(=O)O[C@H]1[C@H]2[C@H]([C@@H]3[C@@H](OC(=O)c4ccc5c(c4)C(=O)c4ccccc4C5=O)[C@@H]4[C@H]([C@H](C)C=C5OC(=O)[C@@](C)(O)[C@@]54C)[C@@]3(C)[C@H]1OC(C)=O)[C@@H](O)C(=O)[C@H]1C[C@@H]3O[C@@H]3[C@H](OC(C)=O)[C@]21C`: the IC50 in experiment [1] came out at 7100 nM.
Consider `CC(=O)O[C@H]1[C@H]2[C@H]([C@@H]3[C@@H](O)[C@@H]4[C@H]([C@H](C)C=C5OC(=O)[C@@](C)(OC(=O)C(C)C)[C@@]54C)[C@@]3(C)[C@H]1OC(C)=O)[C@@H](OC(=O)C(C)C)C(=O)[C@H]1C[C@@H]3O[C@@H]3[C@H](OC(C)=O)[C@]21C`, for which, in experiment [1], the concentration for half-maximal inhibition (IC50) was > 20000 nM.
For the compound `CC(=O)O[C@H]1[C@H]2[C@H]([C@@H]3[C@@H](O)[C@@H]4[C@H]([C@H](C)C=C5OC(=O)[C@@](C)(OC(=O)C6CC6)[C@@]54C)[C@@]3(C)[C@H]1OC(C)=O)[C@@H](OC(=O)C1CC1)C(=O)[C@H]1C[C@@H]3O[C@@H]3[C@H](OC(C)=O)[C@]21C`, the IC50 in experiment [1] was > 20000 nM.
`CC(=O)O[C@H]1[C@H]2[C@H]([C@@H]3[C@@H](O)[C@@H]4[C@H]([C@H](C)[C@H]5O[C@]56OC(=O)[C@@](C)(OC(=O)C(C)C)[C@]46C)[C@@]3(C)[C@H]1OC(C)=O)[C@@H](OC(=O)C(C)C)C(=O)[C@H]1C[C@@H]3O[C@@H]3[C@H](OC(C)=O)[C@]21C` gave an IC50 in experiment [1] of 790 nM. Also, the outcome in experiment [3] was Active.
As to `CC(=O)O[C@H]1[C@H]2[C@H]([C@@H]3[C@@H](OC(=O)C(C)(C)C)[C@@H]4[C@H]([C@H](C)C=C5OC(=O)[C@@](C)(O)[C@@]54C)[C@@]3(C)[C@H]1OC(C)=O)[C@@H](O)C(=O)[C@H]1C[C@@H]3O[C@@H]3[C@H](OC(C)=O)[C@]21C`, 2400 nM corresponded to half-maximal inhibition in experiment [1] (IC50).
`CC(=O)O[C@H]1[C@H]2[C@H]([C@@H]3[C@@H](OC(=O)C(C)C)[C@@H]4[C@H]([C@H](C)C=C5OC(=O)[C@@](C)(O)[C@@]54C)[C@@]3(C)[C@H]1OC(C)=O)[C@@H](O)C(=O)[C@H]1C[C@@H]3O[C@@H]3[C@H](OC(C)=O)[C@]21C`: the IC50 in experiment [1] was > 20000 nM.
Same read-out and setting: with `CC(=O)O[C@H]1[C@H]2[C@H]([C@@H]3[C@@H](O)[C@@H]4[C@H]([C@H](C)C=C5OC(=O)[C@@](C)(O)[C@@]54C)[C@@]3(C)[C@H]1OC(C)=O)[C@@H](OC(=O)C(C)(C)C)C(=O)[C@H]1C[C@@H]3O[C@@H]3[C@H](OC(C)=O)[C@]21C` the figure was 10000 nM.
Turning to `CC(=O)O[C@H]1[C@H]2[C@H]([C@@H]3[C@@H](O)[C@@H]4[C@H]([C@H](C)[C@H]5O[C@]56OC(=O)[C@@](C)(OC(=O)CC(C)C)[C@]46C)[C@@]3(C)[C@H]1OC(C)=O)[C@@H](OC(=O)CC(C)C)C(=O)[C@H]1C[C@@H]3O[C@@H]3[C@H](OC(C)=O)[C@]21C`, the outcome in experiment [2] and in experiment [3] was Active. In addition, half-maximal inhibition in experiment [1] (IC50) required 250 nM.

The values are drawn from ChEMBL document CHEMBL4138275, “Taccalonolide Microtubule Stabilizers Generated Using Semisynthesis Define the Effects of Mono Acyloxy Moieties at C-7 or C-15 and Disubstitutions at C-7 and C-25” (J Nat Prod, 2018).
